Source: ChEMBL document CHEMBL1126896, “Preparation and anti-HIV activity of O-acylated heparin and dermatan sulfate derivatives with low anticoagulant effect” (J Med Chem, 1993)

Key:
MT4 [1] = experiment: Selectivity index for CC50 (cytotoxic concentration based on reduction of viability of mock-infected MT-4 cells) to that of EC50 against HIV-2; format: functional
Method in brief: (§1)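 MT-4 cells at 3 × 10^5 cells/mL were infected with HIV-1 IIIB or HIV-2 ROD at 100 CCID50/mL, or mock-infected, alongside serial compound dilutions. Viability was read by MTT after 5 days at 37 °C. CC50 comes from mock-infected cells and EC50 from protection against cytopathicity. Index = CC50/EC50.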

MT4 [2] = experiment: Selectivity index for CC50 (cytotoxic concentration based on the reduction of the viability of mock-infected MT-4 cells) to that of EC50 against HIV-1; format: functional; method in brief: as §1
[3] = In vitro anticoagulant activity determined by clotting test of activated partial thromboplastin time (APTT) on a pool of human plasma; format: functional
Method in brief: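 Activated partial thromboplastin time clotting test on pooled human plasma, run on an automatic coagulometer. Activities were calculated according to the European Pharmacopoeia.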

HuT78 [4] = experiment: Giant-cell formation between persistently HIV-1 infected HUT-78 cells and uninfected MOLT-4 cells; format: functional, cell-based
Method in brief: (§2)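 MOLT-4 cells were co-cultured with an equal number of HUT-78 cells persistently infected with HIV-1 IIIB or HIV-2 ROD, with varying compound concentrations. Syncytia were counted by flow cytofluorography after 24 h. EC50 is the concentration giving 50% protection against giant-cell formation.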

MT4 [5] = experiment: Effective concentration to achieve 50% protection of MT-4 cells against the cytopathic effect of HIV-2; format: functional, cell-based
HuT78 [6] = experiment: Giant-cell formation between persistently HIV-2 infected HUT-78 cells and uninfected MOLT-4 cells; format: functional, cell-based; method in brief: as §2
MT4 [7] = experiment: Effective concentration to achieve 50% protection of MT-4 cells against the cytopathic effect of HIV-1; format: functional, cell-based
[8] = Homo sapiens, HuT78, read-out: EC50
[9] = Homo sapiens, MT4, read-out: EC50

| Structure (SMILES) | Selectivity index (MT4 [1]) | Selectivity index (MT4 [2]) | APTT [3] | EC50 (HuT78 [4]; [8]) | EC50 (MT4 [5]; [9]) | EC50 (HuT78 [6]; [8]) | EC50 (MT4 [7]; [9]) | EC50 (HuT78 [4]; hut78) | EC50 (MT4 [5]; mt4) | EC50 (MT4 [7]; mt4) | EC50 (HuT78 [6]; hut78) |
| --- | --- | --- | --- | --- | --- | --- | --- | --- | --- | --- | --- |
| CCCCOC(=O)/C=C(\CO)OC1OC(COS(=O)(=O)[O-])C(OC2OC(C(=O)OCCCC)C(OC3OC(COS(=O)(=O)[O-])C(OC4OC(C(=O)OCCCC)C(OC5OC(COS(=O)(=O)[O-])C(O)C(O)C5NC(C)=O)C(O)C4OS(=O)(=O)[O-])C(O)C3NC(C)=O)C(O)C2OS(=O)(=O)[O-])C(O)C1NC(C)=O.[Na+].[Na+].[Na+].[Na+].[Na+] (stereo not given) | >200 | >77 | 1.2 IU mg-1 | 100 µg/mL | 2.5 µg/mL | 20 µg/mL | 6.5 µg/mL |  |  |  |  |
| CC(=O)NC1C(OC2C(C(=O)[O-])OC(OC3C(COS(=O)(=O)[O-])OC(OC4C(C(=O)[O-])OC(OC5C(COS(=O)(=O)[O-])OC(O/C(=C/C(=O)[O-])CO)C(NC(C)=O)C5O)C(OS(=O)(=O)[O-])C4O)C(NC(C)=O)C3O)C(OS(=O)(=O)[O-])C2O)OC(COS(=O)(=O)[O-])C(O)C1O.[Na+].[Na+].[Na+].[Na+].[Na+].[Na+].[Na+].[Na+] (stereo not given) | >185 | >122 | 2.4 IU mg-1 | 500 µg/mL | 2.7 µg/mL | 60 µg/mL | 4.1 µg/mL |  |  |  |  |
| CCCC(=O)OC/C(=C\C(=O)[O-])OC1OC(COS(=O)(=O)[O-])C(OC2OC(C(=O)[O-])C(OC3OC(COS(=O)(=O)[O-])C(OC4OC(C(=O)[O-])C(OC5OC(COS(=O)(=O)[O-])C(O)C(OC(=O)CCC)C5NC(C)=O)C(OC(=O)CCC)C4OS(=O)(=O)[O-])C(OC(=O)CCC)C3NC(C)=O)C(OC(=O)CCC)C2OS(=O)(=O)[O-])C(OC(=O)CCC)C1NC(C)=O.[Na+].[Na+].[Na+].[Na+].[Na+].[Na+].[Na+].[Na+] (stereo not given) | >417 | >1000 | 6 IU mg-1 | 15 µg/mL | 1.2 µg/mL | 20 µg/mL | 0.5 µg/mL |  |  |  |  |
| C/C=C\COC(=O)/C=C(\CO)OC1OC(COS(=O)(=O)[O-])C(OC2OC(C(=O)OC/C=C/C)C(OC3OC(COS(=O)(=O)[O-])C(OC4OC(C(=O)OC/C=C/C)C(OC5OC(COS(=O)(=O)[O-])C(O)C(O)C5NS(=O)(=O)[O-])C(O)C4OS(=O)(=O)[O-])C(O)C3NS(=O)(=O)[O-])C(O)C2OS(=O)(=O)[O-])C(O)C1NS(=O)(=O)[O-].[Na+].[Na+].[Na+].[Na+].[Na+].[Na+].[Na+].[Na+] (stereo not given) | >384 | >5000 | 3 IU mg-1 | 10 µg/mL | 1.3 µg/mL | 1 µg/mL | 0.1 µg/mL |  |  |  |  |
| C=CCOC(=O)/C=C(\CO)OC1OC(COS(=O)(=O)[O-])C(OC2OC(C(=O)OCC=C)C(OC3OC(COS(=O)(=O)[O-])C(OC4OC(C(=O)OCC=C)C(OC5OC(COS(=O)(=O)[O-])C(O)C(O)C5NS(=O)(=O)[O-])C(O)C4OS(=O)(=O)[O-])C(O)C3NS(=O)(=O)[O-])C(O)C2OS(=O)(=O)[O-])C(O)C1NS(=O)(=O)[O-].[Na+].[Na+].[Na+].[Na+].[Na+].[Na+].[Na+].[Na+] (stereo not given) | >500 | >2500 | 2 IU mg-1 | 100 µg/mL | 1 µg/mL | 3 µg/mL | 0.2 µg/mL |  |  |  |  |
| C=CCCOC(=O)/C=C(\CO)OC1OC(COS(=O)(=O)[O-])C(OC2OC(C(=O)OCCC=C)C(OC3OC(COS(=O)(=O)[O-])C(OC4OC(C(=O)OCCC=C)C(OC5OC(COS(=O)(=O)[O-])C(O)C(O)C5NS(=O)(=O)[O-])C(O)C4OS(=O)(=O)[O-])C(O)C3NS(=O)(=O)[O-])C(O)C2OS(=O)(=O)[O-])C(O)C1NS(=O)(=O)[O-].[Na+].[Na+].[Na+].[Na+].[Na+].[Na+].[Na+].[Na+] (stereo not given) | >208 | >833 | 3 IU mg-1 | 90 µg/mL | 2.4 µg/mL | 2 µg/mL | 0.6 µg/mL |  |  |  |  |
| O=C(/C=C(\CO)OC1OC(COS(=O)(=O)[O-])C(OC2OC(C(=O)OCc3ccccc3)C(OC3OC(COS(=O)(=O)[O-])C(OC4OC(C(=O)OCc5ccccc5)C(OC5OC(COS(=O)(=O)[O-])C(O)C(O)C5NS(=O)(=O)[O-])C(O)C4OS(=O)(=O)[O-])C(O)C3NS(=O)(=O)[O-])C(O)C2OS(=O)(=O)[O-])C(O)C1NS(=O)(=O)[O-])OCc1ccccc1.[Na+].[Na+].[Na+].[Na+].[Na+].[Na+].[Na+].[Na+] (stereo not given) | >1250 | >1515 | 4 IU mg-1 | 1 µg/mL | 0.4 µg/mL | 2 µg/mL | 0.33 µg/mL |  |  |  |  |
| CCCCOC(=O)/C=C(\COC(=O)CCC)OC1OC(COS(=O)(=O)[O-])C(OC2OC(C(=O)OCCCC)C(OC3OC(COS(=O)(=O)[O-])C(OC4OC(C(=O)OCCCC)C(OC5OC(COS(=O)(=O)[O-])C(O)C(OC(=O)CCC)C5NS(=O)(=O)[O-])C(OC(=O)CCC)C4OS(=O)(=O)[O-])C(OC(=O)CCC)C3NS(=O)(=O)[O-])C(OC(=O)CCC)C2OS(=O)(=O)[O-])C(OC(=O)CCC)C1NS(=O)(=O)[O-].[Na+].[Na+].[Na+].[Na+].[Na+].[Na+].[Na+].[Na+] (stereo not given) | >1850 | >1785 | 5 IU mg-1 | 4 µg/mL | 0.27 µg/mL | 4 µg/mL | 0.28 µg/mL |  |  |  |  |
| COc1ccc(COC(=O)/C=C(\CO)OC2OC(COS(=O)(=O)[O-])C(OC3OC(C(=O)OCc4ccc(OC)cc4)C(OC4OC(COS(=O)(=O)[O-])C(OC5OC(C(=O)OCc6ccc(OC)cc6)C(OC6OC(COS(=O)(=O)[O-])C(O)C(O)C6NS(=O)(=O)[O-])C(O)C5OS(=O)(=O)[O-])C(O)C4NS(=O)(=O)[O-])C(O)C3OS(=O)(=O)[O-])C(O)C2NS(=O)(=O)[O-])cc1.[Na+].[Na+].[Na+].[Na+].[Na+].[Na+].[Na+].[Na+] (stereo not given) | >119 | >5000 | 4 IU mg-1 | > 100 µg/mL | 4.3 µg/mL | > 100 µg/mL | 0.1 µg/mL |  |  |  |  |
| O=C([O-])/C=C(\CO)OC1OC(COS(=O)(=O)[O-])C(OC2OC(C(=O)[O-])C(OC3OC(COS(=O)(=O)[O-])C(OC4OC(C(=O)[O-])C(OC5OC(COS(=O)(=O)[O-])C(O)C(O)C5NS(=O)(=O)[O-])C(O)C4OS(=O)(=O)[O-])C(O)C3NS(=O)(=O)[O-])C(O)C2OS(=O)(=O)[O-])C(O)C1NS(=O)(=O)[O-].[Na+].[Na+].[Na+].[Na+].[Na+].[Na+].[Na+].[Na+].[Na+].[Na+].[Na+] (stereo in doubt; 3a) | 318 | >961 | 5 IU mg-1 |  |  | > 200 µg/mL |  | > 200 µg/mL | 77 µg/mL | 0.52 µg/mL |  |
| CCCCCC(=O)OC/C(=C\C(=O)[O-])OC1OC(COS(=O)(=O)[O-])C(OC2OC(C(=O)[O-])C(OC3OC(COS(=O)(=O)[O-])C(OC4OC(C(=O)[O-])C(OC5OC(CS(=O)(=O)[O-])C(O)C(OC(=O)CCCCC)C5NS(=O)(=O)[O-])C(OC(=O)CCCCC)C4OS(=O)(=O)[O-])C(OC(=O)CCCCC)C3NS(=O)(=O)[O-])C(OC(=O)CCCCC)C2OS(=O)(=O)[O-])C(OC(=O)CCCCC)C1NS(=O)(=O)[O-].[Na+].[Na+].[Na+].[Na+].[Na+].[Na+].[Na+].[Na+].[Na+].[Na+].[Na+] (stereo in doubt; 3f) | >500 | >2500 | 4 IU mg-1 |  |  |  |  | 7 µg/mL | 1 µg/mL | 0.2 µg/mL | 100 µg/mL |
| CCCCCC(=O)OC/C(=C\C(=O)[O-])OC1OC(COS(=O)(=O)[O-])C(OC2OC(C(=O)[O-])C(OC3OC(COS(=O)(=O)[O-])C(OC4OC(C(=O)[O-])C(OC5OC(CS(=O)(=O)[O-])C(O)C(OC(=O)CCCCC)C5NS(=O)(=O)[O-])C(OC(=O)CCCCC)C4OS(=O)(=O)[O-])C(OC(=O)CCCCC)C3NS(=O)(=O)[O-])C(OC(=O)CCCCC)C2OS(=O)(=O)[O-])C(OC(=O)CCCCC)C1NS(=O)(=O)[O-].[Na+].[Na+].[Na+].[Na+].[Na+].[Na+].[Na+].[Na+].[Na+].[Na+].[Na+] (stereo in doubt; 3i) | >1666 | >2600 |  |  |  |  |  |  | 0.3 µg/mL |  | 13 µg/mL |
| CCCCCC(=O)OC/C(=C\C(=O)[O-])OC1OC(COS(=O)(=O)[O-])C(OC2OC(C(=O)[O-])C(OC3OC(COS(=O)(=O)[O-])C(OC4OC(C(=O)[O-])C(OC5OC(CS(=O)(=O)[O-])C(O)C(OC(=O)CCCCC)C5NS(=O)(=O)[O-])C(OC(=O)CCCCC)C4OS(=O)(=O)[O-])C(OC(=O)CCCCC)C3NS(=O)(=O)[O-])C(OC(=O)CCCCC)C2OS(=O)(=O)[O-])C(OC(=O)CCCCC)C1NS(=O)(=O)[O-].[Na+].[Na+].[Na+].[Na+].[Na+].[Na+].[Na+].[Na+].[Na+].[Na+].[Na+] (stereo in doubt; 3j) |  | >1250 |  |  |  |  |  | 2 µg/mL |  | 0.4 µg/mL | 10 µg/mL |
